From ChEMBL document CHEMBL4390678, “Structure-Activity Relationship of Purine and Pyrimidine Nucleotides as Ecto-5'-Nucleotidase (CD73) Inhibitors” (J Med Chem, 2019)
pEC50, pIC50, pKi: −log10 of the molar value. Activity calls are given as the source filed them. The calls are words filed in the database; no cut-off is given here.

Assays:
[1] = species on record: Homo sapiens; assay: Inhibition of cytosolic nucleotidase in MaMel.65-CD73 cell cytosolic extract (unknown origin) at 5 mM using AMP as substrate preincubated for 5 mins followed by substrate addition and measured after 60 mins in presence of levamisole by malachite green oxalate dye based colorimetric method relative to control
Method in brief: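 Cytosolic extract (15.25 µg) from CRISPR CD73-knockout melanoma cells in 50 mM Tris pH 7.0, 100 mM KCl, 5 mM MgCl2. […] Released phosphate read by malachite green/molybdate absorbance at 600 nm. Levamisole 1 mM plus NaF 5 mM as positive control; three independent experiments in duplicate.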

[2] = target: T1, 5'-nucleotidase (Homo sapiens, UniProt P21589); assay: Inhibition of CD73 in human tonsils using AMP as substrate preincubated for 30 mins followed by substrate addition and measured after 45 mins by lead nitrate-based histochemical analysis
Method in brief: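 Human tonsil cryosections pre-incubated 30 min in Trizma-maleate sucrose buffer (40 mM Trizma maleate, 0.25 M sucrose, pH 7.4) with 2 mM levamisole plus inhibitor at 1, 10 or 100 nM. […] Pi deposit developed with 0.5% (NH4)2S. Read-out is mean grayscale pixel intensity of five matched germinal centers versus untreated control. One-way ANOVA with Dunnett's test.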

[3] = target: T2, P2Y purinoceptor 6 (Homo sapiens, UniProt Q15077); assay: Agonist activity at human P2Y6 receptor expressed in human 1321N1 cells assessed as induction of calcium mobilization at 3 uM by calcium-4 dye based FLIPR assay relative to control; assay type: functional, cell-based
[4] = target: T3, P2Y purinoceptor 14 (Homo sapiens) (UniProt Q15391); assay: (§1) Displacement of 6-Amino-9-(2-carboxy-4-((6-(4-(4-(4-(4-(3-carboxy-6-(4-(trifluoromethyl)phenyl)-naphthalen-1-yl)phenyl)piperidin-1-yl)butyl)-1H-1,2,3-triazol-1-yl)hexyl)carbamoyl)-phenyl)-3-iminio-5-sulfo-3H-xanthene-4-sulfonate from recombinant human P2Y14 receptor expressed in CHO cells at 3 uM preincubated for 30 mins followed by tracer addition and measured after 30 mins by flow cytometry; assay type: cell-based
T3 sequence (whole entry): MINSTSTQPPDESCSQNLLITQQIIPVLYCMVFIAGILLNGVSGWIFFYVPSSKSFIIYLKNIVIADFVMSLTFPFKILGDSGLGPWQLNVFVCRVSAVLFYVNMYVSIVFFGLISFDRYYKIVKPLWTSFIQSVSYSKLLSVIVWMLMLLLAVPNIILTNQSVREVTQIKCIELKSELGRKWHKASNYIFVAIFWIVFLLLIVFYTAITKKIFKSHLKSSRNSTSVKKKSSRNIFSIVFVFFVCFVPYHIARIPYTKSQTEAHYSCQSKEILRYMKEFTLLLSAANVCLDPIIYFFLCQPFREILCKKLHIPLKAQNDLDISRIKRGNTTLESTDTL

[5] = target: T4, 5'-nucleotidase (Rattus norvegicus, UniProt P21588); assay: Inhibition of recombinant rat C-terminal His-tagged soluble form of CD73 expressed in baculovirus infected Sf9 insect cells using [2,8-3H]AMP as substrate measured after 25 mins by scintillation counting method
T4 sequence (P21588 whole entry): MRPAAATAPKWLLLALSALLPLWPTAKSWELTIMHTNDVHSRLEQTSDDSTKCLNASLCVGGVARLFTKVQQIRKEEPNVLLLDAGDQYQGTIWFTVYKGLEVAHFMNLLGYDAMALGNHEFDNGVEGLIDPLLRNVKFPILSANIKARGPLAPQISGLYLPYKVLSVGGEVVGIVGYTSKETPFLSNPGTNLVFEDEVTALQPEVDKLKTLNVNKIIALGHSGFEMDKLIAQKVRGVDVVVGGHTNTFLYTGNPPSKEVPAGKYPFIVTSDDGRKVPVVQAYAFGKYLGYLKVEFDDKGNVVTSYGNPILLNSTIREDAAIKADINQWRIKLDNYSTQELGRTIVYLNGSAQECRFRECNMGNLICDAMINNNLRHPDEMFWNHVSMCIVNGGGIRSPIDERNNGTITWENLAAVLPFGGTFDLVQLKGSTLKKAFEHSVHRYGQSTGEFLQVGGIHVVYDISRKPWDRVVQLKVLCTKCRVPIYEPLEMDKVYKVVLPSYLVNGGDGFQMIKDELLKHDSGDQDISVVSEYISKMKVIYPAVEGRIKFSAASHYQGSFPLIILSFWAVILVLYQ
Method in brief: (§2)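 Enzyme is soluble rat CD73 from Sf9 cells, 1.63 ng per vial, in 25 mM Tris, 140 mM NaCl, 25 mM NaH2PO4, pH 7.4. […] Stopped by LaCl3 precipitation and GF/B filtration, then counted. Each compound first screened at 1 µM.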

[6] = target: T5, 5'-nucleotidase (Rattus norvegicus) (UniProt P21588); assay: Inhibition of recombinant rat C-terminal His-tagged soluble form of CD73 expressed in baculovirus infected Sf9 insect cells at 1 uM using [2,8-3H]AMP as substrate measured after 25 mins by scintillation counting method relative to control; method in brief: as §2
T5 sequence (whole entry): T4 sequence (P21588 whole entry)

[7] = species on record: Homo sapiens; assay: Inhibition of cytosolic nucleotidase in MaMel.65-CD73 cell cytosolic extract (unknown origin) at 100 uM using AMP as substrate preincubated for 5 mins followed by substrate addition and measured after 60 mins by malachite green oxalate dye based colorimetric method relative to control
Method in brief: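 Cytosolic extract of CRISPR CD73-knockout MaMel.65 melanoma cells, 15.25 µg, in 50 mM Tris pH 7.0 with 100 mM KCl and 5 mM MgCl2. […] After 60 min, heat-stopped at 95°C. Released phosphate read with malachite green/molybdate at 600 nm. Levamisole 1 mM plus NaF 5 mM served as positive control. Three experiments in duplicate.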

[8] = target: T1, 5'-nucleotidase; assay: Inhibition of CD73 in human MDA-MB-231 cell membranes using [2,8-3H]AMP as substrate measured after 25 mins by scintillation counting method
Method in brief: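 MDA-MB-231 membranes (7.4 ng protein per vial) in 25 mM Tris, 140 mM NaCl, 25 mM NaH2PO4, pH 7.4. […] Stopped with cold LaCl3/acetate buffer pH 4.0 and filtered on GF/B. Background-subtracted and normalized to the uninhibited control.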

[9] = target: T2, P2Y purinoceptor 6; assay: Agonist activity at human P2Y6 receptor expressed in human 1321N1 cells assessed as induction of calcium mobilization by calcium-4 dye based FLIPR assay; assay type: functional, cell-based
[10] = target: T6, P2Y purinoceptor 14 (Homo sapiens, UniProt Q15391); assay: as §1, with “cells” for “cells at 3 uM”; assay type: cell-based
T6 sequence (Q15391 whole entry): T3 sequence (whole entry)

[11] = species on record: Homo sapiens; details: 1 mM
[12] = target: T1, 5'-nucleotidase; assay: Inhibition of recombinant human C-terminal His-tagged soluble form of CD73 expressed in baculovirus infected Sf9 insect cells using [2,8-3H]AMP as substrate measured after 25 mins by scintillation counting method
Method in brief: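 Soluble human CD73 lacking the GPI signal, with a C-terminal 6xHis tag, secreted from baculovirus-infected Sf9 cells and purified on Ni-NTA; 0.365 ng per vial. […] Product separated by lanthanum chloride precipitation and filtration, then scintillation counted.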

[13] = target: T1, 5'-nucleotidase; assay: Inhibition of CD73 in human tonsils at 100 nM using AMP as substrate preincubated for 30 mins followed by substrate addition and measured after 45 mins by lead nitrate-based histochemical analysis
Method in brief: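 Tonsil cryosections pre-incubated 30 min in Trizma-maleate sucrose buffer (pH 7.4) with 2 mM levamisole and inhibitor. […] Deposit developed with 0.5% (NH4)2S and quantified as grayscale mean pixel intensity of five germinal centers versus control (ANOVA, Dunnett).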

T2 sequence (Q15077 whole entry): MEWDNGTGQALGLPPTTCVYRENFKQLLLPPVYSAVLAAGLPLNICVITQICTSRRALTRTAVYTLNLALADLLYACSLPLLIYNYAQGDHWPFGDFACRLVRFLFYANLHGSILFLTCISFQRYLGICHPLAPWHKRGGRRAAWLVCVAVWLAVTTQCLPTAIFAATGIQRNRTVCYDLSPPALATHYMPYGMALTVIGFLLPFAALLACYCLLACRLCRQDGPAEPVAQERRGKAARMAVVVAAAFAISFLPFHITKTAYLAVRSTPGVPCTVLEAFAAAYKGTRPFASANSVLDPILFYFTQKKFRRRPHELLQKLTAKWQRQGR
T1 sequence (P21589 whole entry): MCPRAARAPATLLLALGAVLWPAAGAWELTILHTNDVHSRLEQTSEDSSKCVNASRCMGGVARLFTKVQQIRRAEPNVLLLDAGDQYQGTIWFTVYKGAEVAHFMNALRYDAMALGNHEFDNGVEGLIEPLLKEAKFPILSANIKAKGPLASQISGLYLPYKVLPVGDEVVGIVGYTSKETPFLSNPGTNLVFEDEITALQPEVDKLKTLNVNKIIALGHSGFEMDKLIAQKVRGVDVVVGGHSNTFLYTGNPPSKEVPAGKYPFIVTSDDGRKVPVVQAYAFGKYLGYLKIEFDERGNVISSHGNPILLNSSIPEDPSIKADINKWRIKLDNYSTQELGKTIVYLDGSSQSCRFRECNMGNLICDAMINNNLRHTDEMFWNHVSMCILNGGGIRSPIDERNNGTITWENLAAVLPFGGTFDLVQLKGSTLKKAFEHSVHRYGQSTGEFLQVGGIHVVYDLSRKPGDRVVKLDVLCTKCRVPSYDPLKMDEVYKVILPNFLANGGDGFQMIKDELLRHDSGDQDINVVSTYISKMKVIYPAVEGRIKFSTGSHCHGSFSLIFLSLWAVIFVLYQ

Row | Structure (SMILES) | inhibition [1] | inhibition [2] | Activity [3] | inhibition [4] | pKi [5] | inhibition [6] | inhibition [7] | pKi [8] | pEC50 [9] | pIC50 [10] | inhibition [11] | pKi [12] | inhibition [13]
1 | [F-].[Na+] | 70% |  |  |  |  |  |  |  |  |  |  |  | 
2 | Cn1c(=NOCc2ccccc2)ccn([C@@H]2O[C@H](COP(=O)(O)CP(=O)(O)O)[C@@H](O)[C@H]2O)c1=O |  | Dose-dependent effect | 3.6% | inactive | 8.44 | > 50% | -2% | 8.10 | < 5.52 | < 5.52 |  |  | 
3 | c1ccc([C@H]2CN3CCSC3=N2)cc1 |  |  |  |  |  |  |  |  |  |  | 70% |  | 
4 | O=c1[nH]/c(=N/OCc2ccc3ccccc3c2)ccn1[C@@H]1O[C@H](COP(=O)(O)CP(=O)(O)O)[C@@H](O)[C@H]1O |  |  |  |  | 7.73 | > 50% | -5% | 8.20 |  |  |  | 8.16 | 
5 | O=c1[nH]/c(=N/OCc2ccccc2)c(F)cn1[C@@H]1O[C@H](COP(=O)(O)CP(=O)(O)O)[C@@H](O)[C@H]1O |  |  |  |  | 7.07 | > 50% |  | 7.78 |  |  |  | 7.80 | 
6 | O=c1[nH]c(=O)n([C@@H]2O[C@H](COP(=O)(O)CP(=O)(O)O)[C@@H](O)[C@H]2O)cc1F |  |  |  |  | 7.83 | > 50% | 4% | 8.35 | 6.69 | 6.44 |  | 8.27 | 
7 | Nc1ncnc2c1ncn2[C@@H]1O[C@H](COP(=O)(O)CP(=O)(O)O)[C@@H](O)[C@H]1O [PHOSPHOMETHYLPHOSPHONIC ACID ADENOSYL ESTER] |  |  |  |  | 6.78 | > 50% |  |  |  |  |  |  | Active
8 | O=C(Nc1ccn([C@@H]2O[C@H](COP(=O)(O)CP(=O)(O)O)[C@@H](O)[C@H]2O)c(=O)n1)c1ccccc1 |  |  |  |  | 7.86 | > 50% | -3% | 8.25 | 5.86 | 5.18 |  | 8.34 | 
